Data reported in PMC6460348 (ChemistryOpen, 2019).

Target: wild type XIAP‐BIR1 (Homo sapiens, UniProt P98170)
Assay: MicroScale Thermophoresis
Assay type: binding
How it was run: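 Human XIAP-BIR1 domain (wild type, or R62S, D71A, R82S or V86E point mutant made by site-directed mutagenesis), expressed from pET28b and purified. Lysines were covalently dye-labelled, and protein was held at 100 nM. Test compound was added as a two-fold series, final 30 nM–1.0 mM or 300 nM–10 mM. Assay at 24 °C in 50 mM Tris-HCl pH 8, 200 mM NaCl, 10 % glycerol, 10 mM DTT, 0.05 % Tween20, with 20 % LED and medium MST power. Kd was fitted from unbound/bound response values.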

Sequence of wild type XIAP‐BIR1 (P98170 10-99 limits assumed): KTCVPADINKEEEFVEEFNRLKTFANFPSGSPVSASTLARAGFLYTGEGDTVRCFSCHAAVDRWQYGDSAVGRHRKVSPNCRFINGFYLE

Compound: Cc1ccc(C(=O)Nc2ccc(S(=O)(=O)O)c3cc(S(=O)(=O)O)cc(S(=O)(=O)O)c23)cc1NC(=O)c1cccc(NC(=O)Nc2cccc(C(=O)Nc3cc(C(=O)Nc4ccc(S(=O)(=O)O)c5cc(S(=O)(=O)O)cc(S(=O)(=O)O)c45)ccc3C)c2)c1 [Suramin]
- Kd: 612 ± 109 µM
